For one data set, the system named is AIF mRNA. Kind of data set: RT-qPCR for AIF mRNA on VCaP cells. The data set is classed as cell-based, human. Conditions: 2 or 5 μmol/L, 12 or 24 hours. In general terms: In qPCR the cycle at which signal appears reflects the starting amount.
The test system of data set [1] is VCaP cells. The experiment in a line: Cell necrosis and apoptosis, PI/Hoechst 33342 flow cytometry. It counts as cell-based, human. A general note: Flow cytometry measures light scatter and fluorescence of single cells or particles in a stream.
In another data set the test system is DU145. Kind of data set: Cell proliferation. The data set is classed as cell-based. Conditions: Homo sapiens, DU-145, 72 h, read-out: Growth inhibitory IC50, DU145.
Another data set concerns the target STAT3 (Homo sapiens, UniProt P40763). The experiment in a line: Surface plasmon resonance, STAT3. It counts as binding. (In general: In SPR one partner is held on a chip, and binding of the other changes the refractive index at the surface.)
A further data set relates to VCaP. Kind of data set: Cell proliferation. It counts as cell-based, human. The following applies: for IC50: Homo sapiens, VCaP, 72 h, read-out: Growth inhibitory IC50, VCaP.
In another data set the test system is DU145 vector. The experiment in a line: Cell proliferation on DU145 vector control cells. It counts as cell-based. The following applies: Homo sapiens, DU-145, read-out: IC50, DU145 vector.
A further data set relates to cleaved PARP1. Kind of data set: Western blotting for cleaved PARP1 in VCaP cells. The data set is classed as cell-based, human.
The test system of the next data set is WPMY. Kind of data set: Cell proliferation. The data set is classed as cell-based. The following applies: Homo sapiens, 72 h, read-out: Growth inhibitory IC50, WPMY.
Data set [2] has as its system VCaP cells. The experiment in a line: Cell-cycle determination by flow cytometry. The data set is classed as cell-based, human. The following applies: 5, 10, or 20 μmol/L, 24 hours.
For a further data set, the system named is γ-H2A.X. Kind of data set: γ-H2A.X Western blotting in VCaP cells. It counts as cell-based, human.
The next data set concerns VCaP xenograft tumors. The experiment in a line: VCaP xenograft in male SCID mice. The data set is classed as in vivo. Put shortly:
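Male SCID mice were implanted subcutaneously on the left abdomen with 4 × 10^6 VCaP cells. At about 100 mm3, mice were randomised, six per group. Dosing was 75 mg/kg i.p. once daily or 37.5 mg/kg by gavage twice daily; controls got solvent i.p. Plasma ALT and AST were measured by kit every 7 days. Endpoint was tumour volume >2 cm3. Data are mean ± SD, Dunnett test versus control.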

The next data set has as its system AIF. Kind of data set: AIF Western blot in VCaP cells. It counts as cell-based, human.
Data set [3] deals with T1, interaction between ERG and PARP1 (Homo sapiens, UniProt P11308).
T1 sequence (P11308 1-479): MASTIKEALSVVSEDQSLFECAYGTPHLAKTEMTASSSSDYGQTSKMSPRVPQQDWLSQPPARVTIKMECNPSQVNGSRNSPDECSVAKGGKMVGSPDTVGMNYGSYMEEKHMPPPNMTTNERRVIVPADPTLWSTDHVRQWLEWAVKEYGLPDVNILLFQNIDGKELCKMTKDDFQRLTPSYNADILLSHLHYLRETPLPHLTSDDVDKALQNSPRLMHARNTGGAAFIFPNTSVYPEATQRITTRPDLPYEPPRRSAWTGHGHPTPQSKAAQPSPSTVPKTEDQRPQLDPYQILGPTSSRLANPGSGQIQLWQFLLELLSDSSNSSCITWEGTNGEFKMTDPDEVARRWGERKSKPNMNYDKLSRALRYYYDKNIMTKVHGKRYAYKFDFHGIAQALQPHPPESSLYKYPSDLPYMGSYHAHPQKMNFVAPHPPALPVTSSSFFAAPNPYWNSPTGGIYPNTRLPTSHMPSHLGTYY
It counts as cell-based. Conditions: 0.5 or 1 μmol/L, 2 hours, DU145-ERG.

For another data set, the system named is LNCaP. Kind of data set: Cell proliferation. It counts as cell-based. Conditions: Homo sapiens, 72 h, read-out: Growth inhibitory IC50, LNCaP.
The target in the next data set is T2, ERG (Homo sapiens, UniProt P11308).
T2 sequence (P11308 1-479): T1 sequence (P11308 1-479)
Kind of data set: Surface plasmon resonance, ERG. The data set is classed as binding. The following applies: SPR.

The subject of the next data set is PC3. The experiment in a line: Cell proliferation. It counts as cell-based. The following applies: Homo sapiens, PC-3, 72 h, read-out: Growth inhibitory IC50, PC3.
A further data set addresses T3, ALDH1 (Homo sapiens, UniProt P00352).
T3 sequence (P00352 1-501): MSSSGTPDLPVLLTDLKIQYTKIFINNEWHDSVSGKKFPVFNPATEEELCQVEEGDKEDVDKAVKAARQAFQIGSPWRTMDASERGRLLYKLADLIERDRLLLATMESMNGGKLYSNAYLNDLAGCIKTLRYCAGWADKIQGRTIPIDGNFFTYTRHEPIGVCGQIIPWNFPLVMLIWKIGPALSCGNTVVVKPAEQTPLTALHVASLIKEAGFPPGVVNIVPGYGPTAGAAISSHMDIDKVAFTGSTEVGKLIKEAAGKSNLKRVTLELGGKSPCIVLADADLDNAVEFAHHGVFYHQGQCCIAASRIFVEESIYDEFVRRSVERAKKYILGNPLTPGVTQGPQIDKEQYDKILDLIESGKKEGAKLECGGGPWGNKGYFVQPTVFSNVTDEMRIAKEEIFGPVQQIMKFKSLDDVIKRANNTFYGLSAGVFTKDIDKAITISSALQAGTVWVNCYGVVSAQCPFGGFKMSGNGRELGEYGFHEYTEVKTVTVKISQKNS
The experiment in a line: Surface plasmon resonance, ALDH1. The data set is classed as binding.

Where [4] appears, read: NFZ-treated groups, every 7 days.

Chain of STAT3 (P40763 whole entry): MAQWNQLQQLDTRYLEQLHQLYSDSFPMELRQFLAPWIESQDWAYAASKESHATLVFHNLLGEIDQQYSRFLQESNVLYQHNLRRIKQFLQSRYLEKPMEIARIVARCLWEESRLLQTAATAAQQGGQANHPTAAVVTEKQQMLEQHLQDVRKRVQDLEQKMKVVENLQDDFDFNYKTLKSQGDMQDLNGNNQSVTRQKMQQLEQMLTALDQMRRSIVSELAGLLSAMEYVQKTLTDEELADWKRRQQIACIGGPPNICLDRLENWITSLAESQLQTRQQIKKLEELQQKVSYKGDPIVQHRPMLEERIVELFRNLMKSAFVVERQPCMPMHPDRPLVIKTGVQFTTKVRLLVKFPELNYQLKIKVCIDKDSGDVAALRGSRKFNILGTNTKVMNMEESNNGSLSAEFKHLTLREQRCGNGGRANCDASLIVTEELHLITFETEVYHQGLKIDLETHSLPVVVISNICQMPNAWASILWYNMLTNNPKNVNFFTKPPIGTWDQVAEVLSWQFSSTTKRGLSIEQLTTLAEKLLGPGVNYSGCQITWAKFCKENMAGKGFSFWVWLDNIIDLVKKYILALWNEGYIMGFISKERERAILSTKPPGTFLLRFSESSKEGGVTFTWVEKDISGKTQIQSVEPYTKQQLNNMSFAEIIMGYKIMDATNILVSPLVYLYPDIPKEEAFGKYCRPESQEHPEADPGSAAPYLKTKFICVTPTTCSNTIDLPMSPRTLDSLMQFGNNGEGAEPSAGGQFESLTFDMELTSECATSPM

Turning to `O=C(N/N=C/c1ccc([N+](=O)[O-])o1)c1ccc(O)cc1` [NFZ, Nifuroxazide], the “AIF mRNA expression” value in the data set on AIF mRNA is recorded as “increased the expression of AIF”. Moreover, in the data set with VCaP cells [1] (5, 10, or 20 μmol/L, VCaP), the “Dead cells along the PI axis (Q1 and Q2)” value is listed as “significantly higher than that in the DMSO group”. In addition, the IC50 in the data set on DU145 was 5.12 ± 0.63 µM; in the data set with VCaP, 2.65 ± 0.08 µM; in the data set on DU145 vector, 7.68 ± 0.211 µM; in the data set on WPMY, 4.53 ± 0.12 µM; with LNCaP it was 13.4 ± 2.66 µM; in the data set on PC3, 3.62 ± 0.51 µM. For the same compound, the dissociation constant Kd is 22.8 µM on STAT3 and 22.2 µM on ALDH1. The “Binding pattern with STAT3” value on STAT3 (SPR) is recorded as “fast binding/fast dissociation”. Besides, in the data set on cleaved PARP1 (2 or 5 μmol/L, VCaP), the PARP1 cleavage result is on record as “increased PARP1 cleavage”. Moreover, the “Proportion of cells in the G1–G0 phase” value in the data set on VCaP cells [2] is given as “increased with the increasing NFZ concentrations”. The γ-H2A.X expression entry in the data set with γ-H2A.X (2 or 5 μmol/L, different times, VCaP) was “increased”. Further, the “Plasma ALT” value with VCaP xenograft tumors (setting [4]) is “fluctuated within a normal range”. Besides, in the data set with VCaP xenograft tumors (setting [4]), the “Plasma AST” value is “fluctuated within a normal range”. The “Weight loss of mice” value in the data set with VCaP xenograft tumors (NFZ-treated versus vehicle) is reported as “significantly less than that of mice treated with vehicle”. Besides, the Toxicity by observation entry in the data set on VCaP xenograft tumors (gavage or i.p.) was “did not show obvious toxicity”. In the data set on AIF (2 or 5 μmol/L, within 30 minutes, VCaP), the AIF protein entry is reported as “rapidly released AIF”. For the same compound, the “Amount of PARP1 bound to ERG” value in data set [3] is recorded as “reduced the amount of PARP1 bound to ERG”. Moreover, on ERG, the “Binding pattern with ERG” value is “fast binding and fast dissociation”. Also, the “Reduction of NFZ inhibition on DU145-ERG by addition of olaparib” value in the data set with DU145-ERG (10 μmol/L OLP) is given as “at least 10 fold”. Further, the “Difference in IC50 between DU145-ERG and DU145 vector” value with DU145-ERG (p < 0.0001) was “at least sevenfold”. Moreover, the “Binding pattern with ALDH1” value on ALDH1 (SPR) is “fast binding/fast dissociation”.
Turning to `CC1CS(=O)(=O)CCN1/N=C/c1ccc([N+](=O)[O-])o1` (stereo not shown) [Nifurtimox], the IC50 with DU145, in the data set on VCaP, in the data set with WPMY, in the data set with LNCaP and with PC3 was over 30 µM in each case.
With `O=C(c1cc(Cc2n[nH]c(=O)c3ccccc23)ccc1F)N1CCN(C(=O)C2CC2)CC1` [Olaparib, olaparib], the “Effect of olaparib on NFZ-induced necrotic cells (Q1 and Q2)” value in the data set with VCaP cells [1] (olaparib and NFZ combination group versus NFZ) is reported as “reduced the number of necrotic cells”. The “Effect of olaparib on NFZ-mediated growth inhibition” value in the data set on VCaP (5 μmol/L NFZ with 20 μmol/L olaparib) was “completely abrogated the inhibitory effects of NFZ”; in the data set with VCaP (5 μmol/L NFZ with 0.5, 1.0, or 20 μmol/L OLP), “blocked NFZ-mediated growth inhibition”. The “Effect of olaparib on NFZ-induced PARP1 cleavage” value in the data set with cleaved PARP1 (10 μmol/L OLP with NFZ) is “not altered”. For the same compound, the “Effect of olaparib on NFZ-induced γ-H2A.X” value in the data set with γ-H2A.X (10 μmol/L OLP with NFZ) is on record as “counteracted this effect of NFZ”. Further, in the data set with AIF (10 μmol/L olaparib with NFZ), the “Effect of olaparib on NFZ-induced AIF release” value is “reduced”.
As for `CC(=O)c1cc2c(o1)C(=O)c1ccccc1C2=O` [Napabucasin], the IC50 in the data set with DU145 was 0.16 ± 0.05 µM; in the data set with VCaP, 0.23 ± 0.05 µM; in the data set on WPMY it was 0.25 ± 0.01 µM; with LNCaP, 0.23 ± 0.08 µM; with PC3, 0.29 ± 0.07 µM.
`O=C(N/N=C/c1ccc([N+](=O)[O-])o1)c1cc([N+](=O)[O-])cc([N+](=O)[O-])c1O` [Nifursol]: the IC50 in the data set on DU145, with VCaP, in the data set with WPMY, with LNCaP and with PC3 was over 30 µM in each case.
On to `CSCC1CN(/N=C/c2ccc([N+](=O)[O-])o2)C(=O)O1` (stereo not shown) [Nifuratel], for which the concentration for half-maximal inhibition (IC50) in the data set on DU145 is 27.7 ± 1.11 µM; in the data set with VCaP, 13.9 ± 1.12 µM; in the data set with WPMY, 26.6 ± 0.13 µM; with LNCaP, over 30 µM; with PC3, 3.87 ± 0.35 µM.
For `CCN(CC)C(=S)SSC(=S)N(CC)CC` [Disulfiram] the same measures were 22.6 ± 2.93 µM, over 30 µM, 23.3 ± 0.49 µM, 33 ± 3.11 µM and 27 ± 2 µM.

Broadly, the IC50 is the concentration at which inhibition is half-maximal. By Kd is commonly meant the equilibrium constant for the complex coming apart.
